# Assay results as given in paper PMC4464187 (EXCLI Journal, 2014).
# Where two headings read alike, the source gives them in different places.
# Experiments:
# [1] = test system: NO release in LPS stimulated RAW 264.7 cells; experiment: NO inhibitory assay; format: cell-based; conditions: Mus musculus
# Outline: (§1)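 Cells are kept in DMEM with 10 % heat-inactivated FBS and antibiotics under 5 % CO2 at 37 °C. They are pretreated 1 h with varied concentrations of test compound (DMSO/water), then stimulated with 1 µg/mL LPS (E. coli 026:B6) for 24 h at 37 °C. Supernatant is mixed 1:1 with modified Griess reagent for 30 min and read at 540 nm. Curcumin and L-NAME serve as standards. Triplicates.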
# [2] = test system: NO release in LPS stimulated J774A.1 cells; experiment: NO inhibitory assay; format: cell-based; conditions: Mus musculus, J774.A1, 24 h, read-out: IC50 for NO inhibition J774A.1
# Outline: as §1
# [3] = test system: TNF-α production in LPS stimulated RAW 264.7 cells; experiment: TNF-α assay; format: cell-based; conditions: Mus musculus, RAW264.7, 6 h, read-out: IC50 for inhibition of TNF-α RAW 264.7
# [4] = test system: TNF-α production in LPS stimulated J774A.1 cells; experiment: TNF-α assay; format: cell-based; conditions: Mus musculus, J774.A1, 6 h, read-out: IC50 for inhibition of TNF-α J774A.1
# Outline: (§2)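 Cells cultured in DMEM with heat-inactivated 10 % FBS, penicillin and streptomycin at 37 °C, 5 % CO2. Test compound in DMSO/water is added at several concentrations for 1 h, then LPS (E. coli 026:B6) 1 µg/mL is added. Incubation runs 6 h for TNF-α and 12 h for IL-1ß. Supernatant cytokine is measured by mouse sandwich ELISA at 450 nm, with curcumin and dexamethasone as standards. Triplicates.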
# [5] = test system: IL-1ß production in LPS stimulated RAW 264.7 cells; experiment: IL-1ß assay; format: cell-based; conditions: Mus musculus, RAW264.7, 12 h, read-out: IC50 for inhibition of IL-1β RAW 264.7
# Outline: as §2
# [6] = test system: IL-1ß production in LPS stimulated J774A.1 cells; experiment: IL-1ß assay; format: cell-based; conditions: Mus musculus, J774.A1, 12 h, read-out: IC50 for inhibition of IL-1β J774A.1
# [7] = test system: TNF-α levels in the plasma; experiment: Measurement of TNF-α production in plasma of LPS-treated SD rats; format: in vivo, female Sprague Dawley rats; conditions: LPS 5 mg/Kg i.p., blood 2 h after LPS; for TNF-α plasma level: LPS group 1623 pg/mL
# Outline: (§3)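 Female Sprague Dawley rats, 200-250 g, n = 5 per group. Oral doses are given at 12 h intervals: test compound at 20 and 40 mg/Kg, vehicle 10 % Tween 80, or dexamethasone 5 mg/Kg as positive control. LPS 5 mg/Kg is given i.p. 2 h after the final dose. Blood is taken 2 h (TNF-α) or 6 h (IL-1ß) after LPS. Plasma is assayed by rat sandwich ELISA. Mean ± SD, one-way ANOVA with Dunnett's test.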
# [8] = test system: IL-1ß levels in the plasma; experiment: Measurement of IL-1ß production in plasma of LPS-treated SD rats; format: in vivo, female Sprague Dawley rats; conditions: LPS 5 mg/Kg i.p., blood 6 h after LPS; for IL-1ß plasma level: LPS group 912 pg/mL
# Outline: as §3
# [9] = RAW264.7, 24 h, read-out: IC50 for NO inhibition RAW 264.7
# [10] = RAW264.7, read-out: IC50 for NO inhibition, range over both cells
SMILES,"IC50 [1, 9]","IC50 [1, 10]",IC50 [2],IC50 [3],IC50 [4],IC50 [5],IC50 [6],reduction of TNF-α production ([7]; 40 mg/kg p.o.),TNF-α plasma level ([7]; 40 mg/kg p.o.),reduction of IL-1ß ([8]; 40 mg/kg p.o.),IL-1ß plasma level ([8]; 40 mg/kg p.o.),reduction of TNF-α production ([7]; 5 mg/kg p.o.),TNF-α plasma level ([7]; 5 mg/kg p.o.),reduction of IL-1ß production ([8]; 5 mg/kg p.o.),IL-1ß plasma level ([8]; 5 mg/kg p.o.)
"CC(/C=C/C=C(\C)C(=O)O[C@@H]1O[C@H](CO[C@@H]2O[C@H](CO)[C@@H](O)[C@H](O)[C@H]2O)[C@@H](O)[C@H](O)[C@H]1O)=C\C=C\C=C(C)\C=C\C=C(/C)C(=O)O[C@@H]1O[C@H](CO[C@@H]2O[C@H](CO)[C@@H](O)[C@H](O)[C@H]2O)[C@@H](O)[C@H](O)[C@H]1O [compound 14, crocin]",27.2 ± 4.51 µM,27.2 to 31.5 µM,31.5 ± 1.25 µM,22.4 ± 1.08 µM,25.2 ± 2.56 µM,29.2 ± 3.69 µM,31.2 ± 2.64 µM,48.4%,836 pg/mL,50.2%,456 pg/mL,,,,
"CCOC(=O)c1cc(O)c(O)c(O)c1 [compound 3, ethyl gallate]",,,,17.3 ± 4.61 µM,23.4 ± 2.67 µM,36.9 ± 3.35 µM,39.5 ± 2.86 µM,,,,,,,,
"O=C(O)c1cc(O)c(O)c(O)c1 [compound 10, gallic acid]",,,,23.8 ± 2.14 µM,29.3 ± 3.12 µM,42.1 ± 3.62 µM,47.6 ± 1.67 µM,,,,,,,,
"C[C@@H]1C[C@H]2[C@@H]3CCC4=CC(=O)C=C[C@]4(C)[C@@]3(F)[C@@H](O)C[C@]2(C)[C@@]1(O)C(=O)CO [Dexamethasone, reference compound]",,,,,,,,,,,,75.8%,394 pg/mL,63.0%,338 pg/mL
"N[C@@H](Cn1ccc(=O)c(O)c1)C(=O)O [compound 12, L-mimosine]",19.2 ± 1.53 µM,19.2 to 21.2 µM,21.2 ± 1.36 µM,25.2 ± 2.48 µM,,64.2 ± 2.53 µM,65.8 ± 1.86 µM,60.7%,639 pg/mL,16.3%,763 pg/mL,,,,

# Continued, in another order:
"IC50 [1, 9]","IC50 [1, 10]",IC50 [2],IC50 [3],IC50 [4],IC50 [5],IC50 [6],SMILES,reduction of TNF-α production ([7]; 40 mg/kg p.o.),TNF-α plasma level ([7]; 40 mg/kg p.o.),reduction of IL-1ß ([8]; 40 mg/kg p.o.),IL-1ß plasma level ([8]; 40 mg/kg p.o.),reduction of TNF-α production ([7]; 5 mg/kg p.o.),TNF-α plasma level ([7]; 5 mg/kg p.o.),reduction of IL-1ß production ([8]; 5 mg/kg p.o.),IL-1ß plasma level ([8]; 5 mg/kg p.o.)
19.2 ± 4.97 µM,,78 ± 3.94 µM,45 ± 1.93 µM,49.6 ± 1.33 µM,59.3 ± 2.94 µM,62.3 ± 2.94 µM,"O=C(O)/C=C/c1ccc(O)c(O)c1 [compound 7, Caffeic acid]",,,,,,,,
29.4 ± 1.65 µM,21.3 to 29.4 µM,21.3 ± 1.35 µM,39.4 ± 2.85 µM,41.4 ± 1.67 µM,57.9 ± 0.61 µM,59.2 ± 2.25 µM,"CC/C=C\C[C@H]1C(=O)CC[C@@H]1CC(=O)O [compound 11, jasmonic acid]",48.9%,830 pg/mL,54.2%,418 pg/mL,,,,
23.4 ± 2.62 µM,23.4 to 25.6 µM,25.6 ± 2.47 µM,20.4 ± 2.48 µM,22.2 ± 3.83 µM,35.4 ± 2.34 µM,41.1 ± 1.69 µM,"CC(/C=C/C=C(\C)C(=O)O)=C\C=C\C=C(C)\C=C\C=C(/C)C(=O)O [compound 4, crocetin]",43.6%,914 pg/mL,39.8%,549 pg/mL,,,,
